Experimental data reported in ChEMBL document CHEMBL4765236, “Insights into the Antimicrobial Activity and Cytotoxicity of Engineered α-Helical Peptide Amphiphiles” (J Med Chem, 2016).
Activity calls are given as the source filed them. No cut-off for these calls is given here.

Assays:
Escherichia coli [1] = experiment: Antibacterial activity against Escherichia coli O157:H7 CICC 21530 assessed as bacterial growth inhibition incubated for 18 to 24 hrs by microtiter broth dilution method; format: functional; conditions: time 18-24 hrs
Method in brief: (§1)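 Log-phase bacteria grown at 37 °C in MHB, diluted to 10^5 CFU/mL, mixed 1:1 with serial peptide dilutions (peptide diluted in 0.01% acetic acid, 0.2% BSA); 37 °C for 18-24 h. MIC read by OD492 as lowest concentration giving no growth; mean of 3-5 independent experiments.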

Escherichia coli [2] = experiment: Antibacterial activity against Escherichia coli ATCC 25922 assessed as bacterial growth inhibition incubated for 18 to 24 hrs by microtiter broth dilution method; format: functional; conditions: time 18-24 hrs
Method in brief: (§2)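 Log-phase cells (grown overnight at 37 °C, subcultured in MHB) diluted to 10^5 CFU/mL in MHB and mixed 1:1 with serial peptide dilutions prepared in 0.01% acetic acid/0.2% BSA. Incubated 37 °C for 18-24 h. MIC is the lowest concentration giving no growth by OD492. Reported as the average of 3-5 independent experiments.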

Salmonella paratyphi = experiment: Antibacterial activity against Salmonella paratyphi A CICC 20501 assessed as bacterial growth inhibition incubated for 18 to 24 hrs by microtiter broth dilution method; format: functional, Salmonella enterica subsp. enterica serovar Paratyphi A; conditions: Salmonella enterica, time 18-24 hrs; method in brief: as §1
Shigella flexneri = experiment: Antibacterial activity against Shigella flexneri CMCC 51571 assessed as bacterial growth inhibition incubated for 18 to 24 hrs by microtiter broth dilution method; format: functional; conditions: time 18-24 hrs; method in brief: as §2
Salmonella typhimurium = experiment: Antibacterial activity against Salmonella typhimurium CMCC 51005 assessed as bacterial growth inhibition incubated for 18 to 24 hrs by microtiter broth dilution method; format: functional, Salmonella enterica subsp. enterica serovar Typhimurium; conditions: Salmonella enterica, time 18-24 hrs; method in brief: as §2
Salmonella enteritidis = experiment: Antibacterial activity against Salmonella enteritidis CICC 21527 assessed as bacterial growth inhibition incubated for 18 to 24 hrs by microtiter broth dilution method; format: functional, Salmonella enterica subsp. enterica serovar Enteritidis; conditions: Salmonella enterica, time 18-24 hrs; method in brief: as §2
Vibrio parahaemolyticus = experiment: Antibacterial activity against Vibrio parahaemolyticus CICC 21617 assessed as bacterial growth inhibition incubated for 18 to 24 hrs by broth dilution method; format: functional; conditions: time 18-24 hrs; method in brief: as §2
Staphylococcus aureus [3] = experiment: Antibacterial activity against Staphylococcus aureus ATCC 29213 assessed as bacterial growth inhibition incubated for 18 to 24 hrs by microtiter broth dilution method; format: functional; conditions: time 18-24 hrs; method in brief: as §2
Listeria monocytogenes = experiment: Antibacterial activity against Listeria monocytogenes CICC 21662 assessed as bacterial growth inhibition incubated for 18 to 24 hrs by microtiter broth dilution method; format: functional; conditions: time 18-24 hrs; method in brief: as §2
Bacillus cereus = experiment: Antibacterial activity against Bacillus cereus CMCC 63301 assessed as bacterial growth inhibition incubated for 18 to 24 hrs by microtiter broth dilution method; format: functional; conditions: time 18-24 hrs; method in brief: as §2
Micrococcus luteus = experiment: Antibacterial activity against Micrococcus luteus CMCC 28001 assessed as bacterial growth inhibition incubated for 18 to 24 hrs by microtiter broth dilution method; format: functional; conditions: time 18-24 hrs; method in brief: as §2
Bacillus pumilus = experiment: Antibacterial activity against Bacillus pumilus CMCC 63202 assessed as bacterial growth inhibition incubated for 18 to 24 hrs by microtiter broth dilution method; format: functional; conditions: time 18-24 hrs; method in brief: as §2
Staphylococcus aureus [4] = experiment: Antibacterial activity against methicillin resistant Staphylococcus aureus ATCC 43300 assessed as bacterial growth inhibition incubated for 18 to 24 hrs by microtiter broth dilution method; format: functional; conditions: time 18-24 hrs; method in brief: as §1
Candida albicans = experiment: Antifungal activity against Candida albicans ATCC 10231 assessed as fungal growth inhibition incubated for 18 to 24 hrs by microtiter broth dilution method; format: functional; conditions: time 18-24 hrs; method in brief: as §2
Erythrocyte = experiment: Hemolytic activity against human red blood cells assessed as concentration required to cause 10% hemoglobin release measured after 1 hr by microplate reader analysis; format: ADME, cell-based
Method in brief: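 Fresh heparinized human RBCs washed three times in 10 mM PBS pH 7.4 and resuspended to about 1% (v/v) (5.4 × 10^8 cells/mL). Mixed 1:1 with peptide in PBS for 1 h at 37 °C, then centrifuged. Supernatant hemoglobin read at A540. PBS set as 0% and 0.1% Triton X-100 as 100% hemolysis. MHC is the concentration causing 10% hemolysis.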

[5] = Therapeutic index, ratio of MHC10 for human RBC to geometric mean of peptide MIC for Staphylococcus aureus ATCC 29213; format: toxicity; conditions: human red blood cells (RBC), pooled result: one value given for 9 cell lines, strains, targets or settings, read-out: TI
Method in brief: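 Therapeutic index = MHC (peptide concentration giving 10% hemolysis of human RBCs, 1 h, 37 °C, A540) divided by geometric mean of MICs from broth microdilution (10^5 CFU/mL in MHB, 37 °C, 18-24 h, OD492).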

Escherichia coli [6] = experiment: Antibacterial activity against Escherichia coli O157:H7 CICC 21530 assessed as bacterial growth inhibition incubated for 18 to 24 hrs in presence of 150 mM NaCl by microtiter broth dilution method (reference value: 0.85 to > 71.5 uM); format: functional; conditions: time 18-24 hrs
Escherichia coli [7] = experiment: Antibacterial activity against Escherichia coli O157:H7 CICC 21530 assessed as bacterial growth inhibition incubated for 18 to 24 hrs in presence of 4.5 mM KCl by microtiter broth dilution method (reference value: 0.85 to > 71.5 uM); format: functional; conditions: time 18-24 hrs
Escherichia coli [8] = experiment: Antibacterial activity against Escherichia coli O157:H7 CICC 21530 assessed as bacterial growth inhibition incubated for 18 to 24 hrs in presence of 6 mM NH4Cl by microtiter broth dilution method (reference value: 0.85 to > 71.5 uM); format: functional; conditions: time 18-24 hrs
Escherichia coli [9] = experiment: Antibacterial activity against Escherichia coli O157:H7 CICC 21530 assessed as bacterial growth inhibition incubated for 18 to 24 hrs in presence of 4 mM FeCl3 by microtiter broth dilution method (reference value: 0.85 to > 71.5 uM); format: functional; conditions: time 18-24 hrs
RAW264.7 = experiment: Antiinflammatory activity against mouse RAW264.7 cells assessed as inhibition of LPS-induced TNF-alpha production at 0.5 to 64 uM measured after 24 hrs by […] ELISA; format: functional, cell-based; conditions: dose 0.5-64 µM
Method in brief: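 RAW264.7 cells plated at 1-2 × 10^5 cells/mL and stimulated with 500 ng/mL LPS with or without peptide (0.5-64 µM) for 24 h at 37 °C. Controls were untreated cells and LPS alone. TNF-α in the supernatant measured by ELISA. NO measured by Griess reagent (1% sulfanilamide, 0.1% naphthylethylenediamine, 5% phosphoric acid).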

HepG2 = experiment: Cytotoxicity against human HepG2 cells assessed as reduction in cell viability incubated for 24 hrs by MTT assay; format: functional, cell-based
Method in brief: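 HepG2 survival measured by MTT assay over a peptide range of 0.25-64 µM.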

Staphylococcus aureus [10] = experiment: Antibacterial activity against Staphylococcus aureus ATCC 29213 assessed as bacterial growth inhibition incubated for 18 to 24 hrs in presence of 4.5 mM KCl by microtiter broth dilution method (reference value: 0.43 to > 71.5 uM); format: functional; conditions: time 18-24 hrs
Staphylococcus aureus [11] = experiment: Antibacterial activity against Staphylococcus aureus ATCC 29213 assessed as bacterial growth inhibition incubated for 18 to 24 hrs in presence of 1 mM MgCl2 by microtiter broth dilution method (reference value: 0.43 to > 71.5 uM); format: functional; conditions: time 18-24 hrs
Staphylococcus aureus [12] = experiment: Antibacterial activity against Staphylococcus aureus ATCC 29213 assessed as bacterial growth inhibition incubated for 18 to 24 hrs in presence of […] by microtiter broth dilution method (reference value: 0.43 to > 71.5 uM); format: functional; conditions: time 18-24 hrs
Escherichia coli [13] = experiment: Bactericidal activity against Escherichia coli O157:H7 CICC 21530 assessed as bacterial killing at 1 times MIC by time kill assay; format: functional, organism-based; conditions: time 1085.0 min, TDE = time-dependent effect

| Substance | MIC (Escherichia coli [1]) | MIC (Escherichia coli [2]) | MIC (Salmonella paratyphi) | MIC (Shigella flexneri) | MIC (Salmonella typhimurium) | MIC (Salmonella enteritidis) | MIC (Vibrio parahaemolyticus) | MIC (Staphylococcus aureus [3]) | MIC (Listeria monocytogenes) | MIC (Bacillus cereus) | MIC (Micrococcus luteus) | MIC (Bacillus pumilus) | MIC (Staphylococcus aureus [4]) | MIC (Candida albicans) | MHC10 (Erythrocyte) | selectivity ratio [5] | MIC (Escherichia coli [6]) | MIC (Escherichia coli [7]) | MIC (Escherichia coli [8]) | MIC (Escherichia coli [9]) | also measured |
| --- | --- | --- | --- | --- | --- | --- | --- | --- | --- | --- | --- | --- | --- | --- | --- | --- | --- | --- | --- | --- | --- |
| H-WGEAFSAGVHRLANGGNG-NH2 | > 71.2 µM | > 71.2 µM | > 71.2 µM | > 71.2 µM | > 71.2 µM | > 71.2 µM | > 71.2 µM | > 71.2 µM | > 71.2 µM | > 71.2 µM | > 71.2 µM | > 71.2 µM | > 71.2 µM | > 71.2 µM | > 71.15 µM | 1 | > 71.2 µM | > 71.2 µM | > 71.2 µM | > 71.2 µM | Activity (RAW264.7): Active; Activity (HepG2): Dose-dependent effect; MIC (Staphylococcus aureus [10]): > 71.2 µM; MIC (Staphylococcus aureus [11]): > 71.2 µM; MIC (Staphylococcus aureus [12]): > 71.2 µM; Activity (Escherichia coli [13]): Tde |
| H-WGRAFRRGVRRLARGGRR-NH2 | 3.67 µM | 14.7 µM | 7.33 µM | 7.33 µM | > 58.6 µM | > 58.6 µM | 29.3 µM | 14.7 µM | 7.33 µM | 14.7 µM | 7.33 µM | > 58.6 µM | 14.7 µM | 29.3 µM | > 58.64 µM | 8 | 14.7 µM | 3.67 µM | 3.67 µM | > 58.6 µM | Activity (RAW264.7): Active; Activity (HepG2): Dose-dependent effect; MIC (Staphylococcus aureus [10]): 7.33 µM; MIC (Staphylococcus aureus [11]): 3.67 µM; MIC (Staphylococcus aureus [12]): > 58.6 µM; Activity (Escherichia coli [13]): Tde |
| H-WGRAFRRLVRRLARGLRR-NH2 | 6.97 µM | 27.9 µM | 3.49 µM | 3.49 µM | 13.9 µM | > 55.8 µM | 13.9 µM | 3.49 µM | 1.74 µM | 55.8 µM | 27.9 µM | 55.8 µM | 6.97 µM | 13.9 µM | > 55.78 µM | 11.8 | 13.9 µM | 3.49 µM | 3.49 µM | > 55.8 µM | Activity (RAW264.7): Active; Activity (HepG2): Dose-dependent effect; MIC (Staphylococcus aureus [10]): 0.87 µM; MIC (Staphylococcus aureus [11]): 1.74 µM; MIC (Staphylococcus aureus [12]): > 55.8 µM; Activity (Escherichia coli [13]): Tde |
| H-WGRAFSAGVHRLANGGNG-NH2 | > 70.1 µM | > 70.1 µM | > 70.1 µM | > 70.1 µM | > 70.1 µM | > 70.1 µM | > 70.1 µM | > 70.1 µM | > 70.1 µM | > 70.1 µM | > 70.1 µM | > 70.1 µM | > 70.1 µM | > 70.1 µM | > 70.09 µM | 1.08 | > 70.1 µM | > 70.1 µM | > 70.1 µM | > 70.1 µM | Activity (RAW264.7): Active; Activity (HepG2): Dose-dependent effect; MIC (Staphylococcus aureus [10]): > 70.1 µM; MIC (Staphylococcus aureus [11]): > 70.1 µM; MIC (Staphylococcus aureus [12]): > 70.1 µM; Activity (Escherichia coli [13]): Tde |
